PPC-1+TRAIL kill = compounds killing PPC-1 cancer cells with TRAIL present, primary screen, TRAIL potentiator project, ATPLite luminescence, uHTS; AID 1443, 2008; cell killing (% activity), % at 4 µM or 5 µM; hit rate 0.41% among 220,000; PPC-1 cells + TRAIL, ATPLite viability luminescence;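 active = cell killing above 50% in the first pass at 4 µM, then a duplicate retest at 5 µM averaging 50% or more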
FLuc inhib CS = firefly luciferase enzyme inhibitors, primary screen, artefact control for luciferase-based inhibitor screens, biochemical, luminescence, ATPLite | Luciferin 4-monooxygenase (Photinus pyralis), P08659 | 10 min | inhibition, % at 10 µM | hit rate 1.5% among 200,000 | AID 1006, 2008;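 active = inhibition above about 50% when tested at 10 µM, limit read from the data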
Target sequence (P08659 whole entry, looked up): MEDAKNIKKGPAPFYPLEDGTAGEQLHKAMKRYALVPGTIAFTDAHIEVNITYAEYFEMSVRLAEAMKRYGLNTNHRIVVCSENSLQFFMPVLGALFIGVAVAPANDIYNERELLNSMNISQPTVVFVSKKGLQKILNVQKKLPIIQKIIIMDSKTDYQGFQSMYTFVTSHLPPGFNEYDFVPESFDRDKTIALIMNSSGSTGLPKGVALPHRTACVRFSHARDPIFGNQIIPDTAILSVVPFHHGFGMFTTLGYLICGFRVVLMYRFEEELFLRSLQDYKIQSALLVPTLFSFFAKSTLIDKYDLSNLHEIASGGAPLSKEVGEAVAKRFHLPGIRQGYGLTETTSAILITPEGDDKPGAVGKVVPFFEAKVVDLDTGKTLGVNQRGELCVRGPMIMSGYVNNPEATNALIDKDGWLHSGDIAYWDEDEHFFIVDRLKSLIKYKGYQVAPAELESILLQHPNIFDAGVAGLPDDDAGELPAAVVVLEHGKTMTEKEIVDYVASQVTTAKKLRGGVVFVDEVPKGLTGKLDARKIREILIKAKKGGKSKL
FLuc stim CS = FLuc activators, initial screening, artefact control for FLuc-dependent activation tests, biochemical, ATPlite luminescence | Luciferin 4-monooxygenase (Photinus pyralis), P08659 | ATPlite luciferase biochemical, 10 min; 0 = ATP-free wells, 1 = DMSO control | activation factor at 10 µM | 200,000 tested, under 10 active | AID 1027, 2008;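 active = luciferase activation factor, scaled between plate controls, of at least 2 with compound at 10 µM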
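Assay system – cell-free luciferase reagent · Medium – PBS-based ATP solution · Dosing – test compounds dosed from 2 mM stocks in 100% DMSO · Timing – 10 min, room temperature · Technique – light output (luminescence) · Measure – luminescence gain marking luciferase activators · Controls – No-ATP low control, compound-free enzyme-plus-ATP high control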
C8 TRAIL sens = viability loss with TRAIL in NB7+C8 cells, primary screen, TRAIL sensitizer project, cell-based, ATPlite luminescence; inhibition (viability loss, TRAIL sensitization), % at 10 µM; hit rate 1% among 360,000;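 active = compounds causing at least 50% loss of cell viability in the single-dose screen, relative to plate controls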
A number is an active result; n = inactive; x = no result shown. Compounds with a hit are over-represented: about 1.6% of the library has one in this group of screens.

SMILES | PPC-1+TRAIL kill | FLuc inhib CS | FLuc stim CS | C8 TRAIL sens
CCn1c(C)nc2cc(C(=O)OC)ccc21 | x | n | n | n
COc1ccccc1N=Nc1nc(-c2ccccc2)c(-c2ccccc2)[nH]1 | n | n | n | n
COc1ccc2c(c1OC)C(=O)N(c1nccs1)C2 | n | n | n | n
C[C@H](CO)N1C[C@H](C)[C@@H](CN(C)Cc2ccncc2)OCc2cnnn2CCCC1=O | x | x | x | n
CC(C)OCCCNc1ncnc2c1cnn2-c1ccccc1 | x | 74 | n | n
Cc1cccc(/C(N)=N/OC(=O)c2cccnc2)c1 | n | 64 | n | n
CC(=O)c1cccc(NC(=O)CSc2ccc(-c3ccc4c(c3)OCO4)nn2)c1 | n | n | n | 64
Oc1[nH]c2ccccc2c1N=Nc1nc2ccccc2s1 | n | 54.5 | n | n
CS(=O)(=O)c1ccc(S(=O)(=O)N2CCN(C(=O)C(O)c3ccccc3)CC2)cc1 (centres undefined) | x | x | x | n
N/C(=N\OC(=O)c1ccc(Cl)cc1)c1cccnc1 | n | 94.3 | n | 91.0
Nc1nc(-c2ccc(NC(=O)c3ccco3)cc2)cs1 | x | x | x | 74
O=C1N=C(N2CCOCC2)S/C1=C1\C(=O)N(Cc2ccccc2)c2ccc(Br)cc21 | n | n | n | x
O=C(CCl)Nc1c(C(=O)Nc2ccc3c(c2)OCCO3)oc2ccccc12 | x | x | x | 61.5
COc1cccc2c1CCc1c-2nc2ccccc2c1C(=O)O | x | x | x | 68
COc1ccc(OC)c(N/C=C/C(=O)c2ccccc2)c1 | x | x | x | 91
CCCCC1C(=O)N(c2ccccc2)N(c2ccc(O)cc2)C1=O (centres undefined) | x | x | x | 57.1
CN(C)c1ccc(N=Nc2ccc3ncccc3c2)cc1 | x | x | x | 70.9
CCOc1cc(C(=O)OCc2ccc(OC)cc2)ccc1OCC(=O)N1CCOCC1 | x | x | x | n
CC(=O)Nc1cccc(C(=O)OCC(=O)c2ccccc2Cl)c1 | n | 82 | n | n
CCOCCCNC(=O)c1cc2c(s1)-c1ccccc1SC2 | x | x | x | n
O=C1c2ccccc2C(=O)c2c(Nc3ccc(CCO)cc3)ccc(O)c21 | n | x | x | n
Cn1c(C(=O)NCc2ccccn2)cc2c(=O)n3ccccc3nc21 | n | 50.7 | n | n
Cc1cc(C)nc(NC(=O)/C=C/c2ccccc2Cl)c1 | n | n | n | n
Cc1c(N)cc2c(c1N)C(C)(C)CC2(C)C | x | x | x | n
COC(=O)C(Cc1ccccc1)NC(=O)c1ccc(C)cc1 (centres undefined) | x | 60.0 | n | n
SMILES | PPC-1+TRAIL kill | FLuc inhib CS | FLuc stim CS | C8 TRAIL sens
COc1ccc(Cc2nc3ccc(C(=O)N(C)C(C)c4ccon4)cc3o2)cc1 (centres undefined) | x | x | x | n
Cn1cnc(S(=O)(=O)N2CCCCC2c2cc(C(=O)Nc3ccccc3Cl)no2)c1 (centres undefined) | x | x | x | n
O=C(CC[C@H]1O[C@@H](n2ccc(=O)[nH]c2=O)[C@H](O)[C@@H]1O)N[C@H](Cc1ccccc1)C(=O)NCC1CCCO1 (some centres undefined) | x | x | x | n
CN(/N=C/c1cc(Cl)cc(Cl)c1O)c1c(Cl)cccc1[N+](=O)[O-] | n | x | x | n
O=C(NC1=NCCS1)c1ccc(-c2ccc(Cl)cc2)o1 | n | 65.9 | n | n
C[C@]12c3[nH]c4cc(-c5ccco5)ccc4c3CCN1C(=O)[C@@H](CC(=O)NCc1ccco1)C[C@@H]2C(=O)N1CCOCC1 | x | x | x | n
Cc1cccc(NC(=O)CSCC(=O)Nc2sccc2C#N)c1 | x | x | x | n
O=C(C[C@@H]1C/C=C\CCCC(=O)OC[C@@H]2CCCN2C1=O)N[C@@H](CO)Cc1ccccc1 | x | x | x | n
Nc1ccc(-c2nc3ccc(N)cc3[nH]2)cc1 | n | 52 | n | n
COc1ccc2nc(NC(=O)Nc3ccccc3)sc2c1 | n | 70.2 | n | 59.3
c1ccc(-c2ncc3c(ccc4ccccc43)n2)cc1 | 78 | 89 | n | 84
CCCCNc1c(-c2ccc(SC(C)CC)cc2)nc2ccccn12 (centres undefined) | x | x | x | 69.1
O=C(O)c1cc(-c2ccc3ccccc3n2)nc2ccccc12 | x | x | x | 78
O=c1cc(-c2ccc(O)cc2)oc2ccc3ccccc3c12 | x | x | x | 89.6
Cn1ccc2c(-c3ccc4[nH]ccc4c3)cc3c(c21)C1CCC3O1 (centres undefined) | x | x | x | n
Cc1nc2c(-c3ccc(Cl)cc3)cnn2c(N)c1-c1ccc(F)cc1 | x | x | x | n
COc1ccc(-c2coc3c(C(=O)Nc4cccnc4)cccc23)c(C)c1 | x | x | x | n
CCOC(=O)c1cc2c(C)n(-c3ccc(OCC)cc3)c(C)c2ccc1=O | n | n | n | n
CN(C)c1ccc(C(=O)n2nnc3ccccc32)cc1 | n | 80.9 | n | n
COc1ccc2sc(N(CCCN(C)C)C(=O)c3ccc(S(=O)(=O)N4CCCC4)cc3)nc2c1 | x | x | x | n
CC(C)(C)Nc1ncnc2c1cnn2-c1ccccc1 | n | 66 | n | 60

Source: PubChem BioAssay (Sanford-Burnham Center for Chemical Genomics)
